Results from PubChem BioAssay.
Records with an inconclusive call do not appear.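 Rule for the calls, unless noted: active = RAM network inhibition above 8.4% in each of two replicates, 3 SD over the compound average; inconclusive = above 8.4% inhibition in only one replicate; inactive = 8.4% inhibition or less in each replicate.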

Key:
[1] = OD615 S. cerevisiae growth inhibition, permissive medium, pilot counter-assay, permissive growth control for S. cerevisiae lifespan shortening project (AID 705;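 active = growth inhibition above 25% in both replicates, a cutoff set 3 SD above the mean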); settings: OD615, 24 h, at 10 µM, stronger effect = higher value
In short: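 System: S. cerevisiae with engineered DeaD lifespan system / Measured by: absorbance (optical density) at 615 nm / Read-out: reduction in yeast growth (OD615) / Times: 4 h cell pre-growth, 24 h exposure at 30 °C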

[2] = Restrictive medium S. cerevisiae growth inhibition, OD615, pilot screen of yeast lifespan reduction project, restrictive growth control (AID 706;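 active = growth inhibition above a set limit, 3 SD over mean compound inhibition, in both replicates, cut at about 43% in these data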;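 note: modified DeaD lifespan yeast strain shifted to restrictive glucose medium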); settings: OD615, 48 h, at 10 µM, stronger effect = higher value
In short: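 System: Engineered S. cerevisiae DeaD strain | Buffer or medium: Glucose-based CSMM-D restrictive medium | Schedule: 4 h pre-incubation, 48 h exposure at 30 °C | Technique: Optical density at 615 nm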

[3] = viability gain of MRP-1-high H69AR cells under doxorubicin, pilot screen, MRP-1 activator project, CellTiter-Glo, duplicate (AID 807;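 active = viability increase at or above a cutoff of the median across tested compounds plus 3 SD, cut at about 8.5% in these data, passing the limit was not always enough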;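 note: compound pretreatment 18-22 h then 72 h combined with doxorubicin; 0% = doxorubicin alone and 100% = vehicle without doxorubicin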); settings: H69AR viability with doxorubicin, CellTiter-Glo luminescence; at 10 µM; stronger effect = higher value
[4] = growth suppression of beta-catenin knockout HCT116, pilot screen, human colon tumor cells (AID 823;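 active = cell viability at or below a set limit in both duplicate runs, the limit being the all-compound median minus 4 SD, cut at about 23% in these data, passing the limit was not always enough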;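 note: 0% = wells killed by 20 µM Hyamine and 100% = untreated DMSO cell wells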); settings: CellTiter-Glo, 60 h, at 10 µM, stronger effect = lower value
[5] = growth suppression of PTEN-deleted HCT116, pilot screen, cell-based, HCT116 clonal line, CellTiter-Glo (AID 824;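 active = viability at or below 27.92% in each of two runs, the all-compound median minus 4 SD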;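 note: 0% = 20 µM Hyamine control and 100% = vehicle cell control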); settings: 60 h, at 10 µM, stronger effect = lower value
[6] = inhibitors of the yeast RAM network, pilot screen, dse1pr::URA3 reporter, 5-FOA selection (AID 869;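 active = inhibition over a set limit, the all-compound mean plus 3 SD, in both replicate runs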;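 note: 0% = DMSO wells with no growth and 100% = 10 µM 1-NA-PP1 with full growth; RAM network block rescues cells from 5-FOA so hits raise OD615 growth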); settings: S. cerevisiae dse1pr::URA3 5-FOA growth, OD615, 2 d; at 10 µM; stronger effect = higher value; strain carries analog-sensitive mutant Cbk1 kinase
[7] = RAM signaling pathway blockade in yeast – S. cerevisiae, Pdr1DBD-CYC8 efflux-inhibited sensitized strain, primary screen (AID 1298);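 note: 0% = DMSO untreated cells without growth and 100% = 10 µM 1-NA-PP1 full growth; higher means more yeast growth rescued from 5-FOA killing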; settings: S. cerevisiae cbk1-as DSE1-URA3 strain, 5-FOA growth OD615, 2 d; at 50 µM; stronger effect = higher value

O=C(Nc1ccccc1)OCCOc1ccccc1
inactive: growth inhibition [1] -9.16% | growth inhibition [2] 4.62% | viability increase [3] 2.54% | viability [4] 91.7% | viability [5] 100% | inhibition [6] 2.92% | RAM network inhibition [7] 1.95%

COc1cccc(OC)c1C(=O)Nc1nnc(C(C)C)s1
inactive: growth inhibition [1] -6.36% | growth inhibition [2] 6.23% | viability increase [3] -1.98% | viability [4] 89.9% | viability [5] 85.1% | inhibition [6] 2.25% | RAM network inhibition [7] 0.97%

O=C(Oc1ccccc1)c1cccc(N2C(=O)CCC2=O)c1
inactive: growth inhibition [1] -1.76% | growth inhibition [2] 0.85% | viability increase [3] -1.06% | viability [4] 105% | viability [5] 105% | inhibition [6] 1.27% | RAM network inhibition [7] 1.74%

CC1CCN(S(=O)(=O)c2ccc3c(c2)oc(=O)n3CC(=O)N2c3ccccc3CC2C)CC1 (stereo not drawn)
inactive: growth inhibition [1] -4.77% | growth inhibition [2] -7.59% | viability increase [3] -4.28% | viability [4] 68.5% | viability [5] 52.9% | inhibition [6] 2.85% | RAM network inhibition [7] 7.34%

CC1CCCCN1CCCNC(=O)C1CCN(c2nc3ccccc3o2)CC1 (stereo not drawn)
inactive: growth inhibition [1] -2.48% | growth inhibition [2] -4.11% | viability increase [3] -0.83% | viability [4] 99.9% | viability [5] 97.8% | inhibition [6] 0.5% | RAM network inhibition [7] 3.1%

Cc1ccc(-c2nc(C#N)c(NCCN3CCCCC3)o2)cc1
inactive: growth inhibition [1] 12.4% | growth inhibition [2] -1.35% | viability increase [3] -3.34% | viability [4] 92.5% | viability [5] 92.5% | inhibition [6] 1.4% | RAM network inhibition [7] -1.13%

O=C1CCCC/C1=C\Nc1ccc(Cl)cn1
inactive: growth inhibition [1] -4.26% | growth inhibition [2] 1.26% | viability increase [3] 1.58% | viability [4] 98.1% | viability [5] 95% | inhibition [6] 2.25% | RAM network inhibition [7] -1.13%

O=c1sc(N2CCN(c3ccccc3F)CC2)nc2ccsc12
inactive: growth inhibition [1] -7.07% | growth inhibition [2] -8.01% | viability increase [3] -1.94% | viability [4] 85.3% | viability [5] 81.9% | inhibition [6] 3.63% | RAM network inhibition [7] 7.46%

CCCc1nnc(NC(=O)CC(=O)OCC)s1
inactive: growth inhibition [1] 6.47% | growth inhibition [2] -8.03% | viability increase [3] -1.07% | viability [4] 97% | viability [5] 93.1% | inhibition [6] 0.96% | RAM network inhibition [7] -0.11%

CC1COC2C(O1)N(S(C)(=O)=O)CCN2S(C)(=O)=O (stereo not drawn)
inactive: growth inhibition [1] -7.71% | growth inhibition [2] -12.4% | viability increase [3] 0.34% | viability [4] 99.3% | viability [5] 101% | inhibition [6] 0.68% | RAM network inhibition [7] 2.6%

N#Cc1c2n(c3c(=O)n(CC(=O)c4ccc(Br)cc4)cnc13)CCCC2
inactive: growth inhibition [1] -18.3% | growth inhibition [2] -5.47% | viability increase [3] -0.17% | viability [4] 86.1% | viability [5] 86% | inhibition [6] 0.885% | RAM network inhibition [7] 2.03%

Cc1nc2sc(C(c3cccs3)N3CCN(c4ccccc4)CC3)c(O)n2n1 (stereo not drawn)
inactive: growth inhibition [1] 0.19% | growth inhibition [2] 5.34% | viability increase [3] -0.21% | viability [4] 96.5% | viability [5] 94.8% | inhibition [6] 1.19% | RAM network inhibition [7] 2.14%

O=C(c1ccccc1)c1ccc2nc(N3CCN(C(=O)c4ccco4)CC3)c3nncn3c2c1
inactive: growth inhibition [1] -3.47% | growth inhibition [2] 11.3% | viability increase [3] -3.94% | viability [4] 65.3% | viability [5] 72.7% | inhibition [6] 2.05% | RAM network inhibition [7] -0.16%

O=C(Cn1nnc(-c2ccccc2F)n1)Nc1cccc2ncccc12
inactive: growth inhibition [1] 1.42% | growth inhibition [2] -14.2% | viability increase [3] -2.32% | viability [4] 103% | viability [5] 98% | inhibition [6] 1.36% | RAM network inhibition [7] 2.23%

CCCCOc1ccccc1NC(=O)CC1SC(=NCC)N(CC)C1=O (stereo not drawn)
inactive: growth inhibition [1] -9.35% | growth inhibition [2] -0.705% | viability increase [3] -2.29% | viability [4] 85.6% | viability [5] 81.3% | inhibition [6] 1.08% | RAM network inhibition [7] 2.04%

COc1cccc(C(=O)Nc2cc(=O)n(C)c(=O)n2C)c1
inactive: growth inhibition [1] -11% | growth inhibition [2] -8.35% | viability increase [3] -2.05% | viability [4] 103% | viability [5] 97.4% | inhibition [6] 2.98% | RAM network inhibition [7] 2.08%

Cc1ccc(S(=O)(=O)N2C(=S)SCC2(C)C)cc1
inactive: growth inhibition [1] -0.04% | growth inhibition [2] 14.3% | viability increase [3] -1.47% | viability [4] 91.9% | viability [5] 83.5% | inhibition [6] -1.13% | RAM network inhibition [7] 0.51%

Cc1cc2oc(C(=O)Nc3cccnc3)c(C)c2cc1C
inactive: growth inhibition [1] 7.22% | growth inhibition [2] 6.46% | viability increase [3] -1.32% | viability [4] 90.1% | viability [5] 87% | inhibition [6] 0.52% | RAM network inhibition [7] 1.77%

C=CCn1c(=O)/c(=C/c2cc(OC)c(OC)c(OC)c2)s/c1=C(/C#N)c1nc2ccccc2n1C
inactive: growth inhibition [1] -4.25% | growth inhibition [2] 8.29% | viability increase [3] -3.61% | viability [4] 46.3% | viability [5] 50.9% | inhibition [6] 3.67% | RAM network inhibition [7] 4.52%

CCCCCn1c(=O)[nH]c2cc(C(=O)O)ccc2c1=O
inactive: growth inhibition [1] -13.9% | growth inhibition [2] -12.1% | viability increase [3] -1.3% | viability [4] 102% | viability [5] 90.7% | inhibition [6] 1.91% | RAM network inhibition [7] 2.2%

COc1ccc(-c2nc(=S)[nH][nH]2)cc1
inactive: growth inhibition [1] -5.89% | growth inhibition [2] -17% | viability increase [3] -1.62% | viability [4] 99% | viability [5] 89% | inhibition [6] 1.53% | RAM network inhibition [7] 5.26%

CCOC(=O)C1C(=O)CC(C)(O)C(C(=O)OCC)C1c1ccco1 (stereo not drawn)
inactive: growth inhibition [1] -11% | growth inhibition [2] -5.69% | viability increase [3] -1.04% | viability [4] 101% | viability [5] 103% | inhibition [6] 1.04% | RAM network inhibition [7] 2.45%

CCCCCSc1nc2c(c(=O)[nH]c(=O)n2C)n1C(C)C
inactive: growth inhibition [1] -8.31% | growth inhibition [2] -3.84% | viability increase [3] 1.12% | viability [4] 89.5% | viability [5] 85.4% | inhibition [6] 1.3% | RAM network inhibition [7] 1.95%

CCOc1ccccc1NC(=O)Cn1cnc2c(nnn2-c2cccc(OC)c2)c1=O
inactive: growth inhibition [1] -2.45% | growth inhibition [2] -1.71% | viability increase [3] -1.23% | viability [4] 87.2% | viability [5] 73.3% | inhibition [6] 3.82% | RAM network inhibition [7] 4.89%
